Experiments:
[1] = Half life of the compound; format: physicochemical
[2] = Half life of the compound in saline at pH 5.5 by radio-HPLC and radio-TLC analysis; format: physicochemical
Summary of the method: (§1)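 Aqueous saline (pH 5.5) samples of the 18F compound were analysed by radio-HPLC and radio-TLC at 5, 15, 30, 60 and 120 min to follow hydrolysis of the Si–F bond. Hydrolysis was followed up to 180 min. Half-life was taken from the decay of intact tracer.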

[3] = Lipophilicity, log D of the compound at pH 4; format: physicochemical; conditions: buffer
[4] = Half life human plasma by radio-HPLC and radio-TLC analysis; format: ADME, cell-free
Summary of the method: (§2)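 The 18F-labelled compound was incubated in human plasma at 37 °C and monitored by radio-HPLC and radio-TLC for at least 120 min. The intact fraction and the half-life were obtained from this time course.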

Heart = assay: Biodistribution in Wistar rat heart at 10 MBq after 90 mins by PET analysis; format: ADME, organism-based; conditions: in vivo, 1.5 h
Rattus norvegicus [5] = organism: Rattus norvegicus; assay: Biodistribution in Wistar rat bladder at 10 MBq after 90 mins by PET analysis; format: ADME, organism-based, Urinary bladder/Urine; conditions: in vivo, 1.5 h
[6] = Chemical stability of the compound in saline after 180 mins at pH 5.5 by radio-HPLC and radio-TLC analysis; format: physicochemical; conditions: buffer, pH 5.5, 3 h; summary of the method: as §1
Liver = assay: Biodistribution in Wistar rat liver at 10 MBq after 90 mins by PET analysis; format: ADME, organism-based; conditions: in vivo, 1.5 h
[7] = Lipophilicity, log D of the compound at pH 7.4; format: physicochemical; conditions: buffer
Intestine = assay: Biodistribution in Wistar rat intestine at 10 MBq after 90 mins by PET analysis; format: ADME, organism-based; conditions: in vivo, 1.5 h
[8] = Drug degradation in water at pH 7.4 by radio-HPLC and radio-TLC analysis; format: physicochemical; conditions: read-out: Drug degradation
Summary of the method: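 Decomposition of the 18F compound in water at pH 7.4 was followed by radio-HPLC and radio-TLC, read after 120 min.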

[9] = Metabolic stability in human plasma assessed as compound remaining after 2 hrs by radio-HPLC and radio-TLC analysis; format: ADME, cell-free; conditions: read-out: Stability; summary of the method: as §2
[10] = Chemical stability of the compound in saline after 2 hrs at pH 5.5 by radio-HPLC and radio-TLC analysis; format: physicochemical; conditions: read-out: Stability; summary of the method: as §1
Muscle tissue = assay: Biodistribution in Wistar rat muscle at 10 MBq after 90 mins by PET analysis; format: ADME, organism-based; conditions: in vivo, 1.5 h
Rattus norvegicus [11] = organism: Rattus norvegicus; assay: Biodistribution in Wistar rat femur bone at 10 MBq after 90 mins by PET analysis; format: ADME, organism-based, Bone element; conditions: in vivo, 1.5 h
[12] = Octanol-water partition coefficient, log P of the compound; format: physicochemical
Summary of the method: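 LogP was calculated as clogP with ChemDraw 11.0.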

O=[N+]([O-])c1nccn1CCC[Si]([18F])(c1cccc2ccccc12)c1cccc2ccccc12
half-life [1]: 130 min

O=C(Cn1ccnc1[N+](=O)[O-])NCCC[Si]([18F])(c1cccc2ccccc12)c1cccc2ccccc12
half-life [2]: 60 min
logD [3]: 0.12
half-life [4]: < 5 min

O=[N+]([O-])c1nccn1CCOCCOCc1cn(CCC[Si]([18F])(c2cccc3ccccc23)c2cccc3ccccc23)nn1
half-life [2]: 60 min
half-life [4]: < 5 min

CC(C)(C)[Si]([18F])(c1cccc(C(=O)NCCn2ccnc2[N+](=O)[O-])c1)C(C)(C)C
SUV (Heart): 0.5%
SUV (Rattus norvegicus [5]): 9.5%
Stability [6]: Stable
SUV (Liver): 7.3%
logD [7]: 2.12
SUV (Intestine): 6.5%
degraded [8]: < 10%
remaining at 2 h [9]: 85%
remaining at 2 h [10]: 100%
SUV (Muscle tissue): 0.3%
SUV (Rattus norvegicus [11]): 2.8%

O=C(Cn1ccnc1[N+](=O)[O-])NCC(F)(F)C(F)(F)F
P [12]: 5.7

Reference: ChEMBL document CHEMBL2390899, “Synthesis of new 18F-radiolabeled silicon-based nitroimidazole compounds” (Bioorg Med Chem, 2013)
